Data as given in ChEMBL document CHEMBL1153575, “Synthesis and in vitro anticancer activity of 2,4-azolidinedione-acetic acids derivatives” (2009).

Assays:
Format in all cases: functional
[1] = system: NCI-H460; test: Cytotoxicity against human NCI-H460 cells assessed as cell growth at 100 uM after 48 hrs by sulforhodamine B assay; conditions: NCI-H460, 48 h, read-out: Activity
Procedure, shortened: (§1)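 Primary one-dose screen on a three-line panel (MCF7 breast, NCI-H460 lung, SF-268 CNS) at 10^-4 M. Cells were preincubated 24–48 h before a single addition of the agent, followed by 48 h incubation. Endpoint was SRB protein staining, reported as percent growth versus untreated controls.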

[2] = system: MCF7; test: Cytotoxicity against human MCF7 cells assessed as cell growth at 100 uM after 48 hrs by sulforhodamine B assay; conditions: MCF7, 48 h, read-out: Activity; procedure, shortened: as §1
[3] = system: SF-268; test: Cytotoxicity against human SF268 cells assessed as cell growth at 100 uM after 48 hrs by sulforhodamine B assay; conditions: SF-268, 48 h, read-out: Activity; procedure, shortened: as §1
[4] = system: CCRF-CEM; test: Growth inhibition of human CCRF-CEM cells after 48 hrs by sulforhodamine B assay
Procedure, shortened: (§2)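 Five-concentration assay in about 60 human tumour lines, using 10-fold dilutions from 10^-4 to 10^-8 M with 48 h continuous exposure and an SRB protein endpoint. Percent growth at each level comes from time-zero, untreated-control and treated absorbances. GI50 is 50% lower net protein increase than control. Values beyond the tested range are given as greater or less than the extreme concentration.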

[5] = system: MOLT-4; test: Growth inhibition of human MOLT4 cells after 48 hrs by sulforhodamine B assay; conditions: MOLT-4, 48 h; procedure, shortened: as §2
[6] = system: HOP-92; test: Growth inhibition of human HOP92 cells after 48 hrs by sulforhodamine B assay; conditions: HOP-92, 48 h; procedure, shortened: as §2
[7] = system: HL-60(TB); test: Growth inhibition of human HL-60(TB) cells after 48 hrs by sulforhodamine B assay; conditions: HL-60, 48 h
Procedure, shortened: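 Cells inoculated and preincubated 24–48 h in microtiter plates, then exposed continuously for 48 h to five 10-fold dilutions from 10^-4 to 10^-8 M. End point by sulforhodamine B protein staining, read spectrophotometrically against untreated controls and time-zero absorbance. Percent growth computed per concentration; GI50 taken where [(Ti−Tz)/(C−Tz)]×100 = 50, expressed as log molar value.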

[8] = system: K562; test: Growth inhibition of human K562 cells after 48 hrs by sulforhodamine B assay; conditions: K562, 48 h; procedure, shortened: as §2
[9] = system: SR; test: Growth inhibition of human SR cells after 48 hrs by sulforhodamine B assay; procedure, shortened: as §2
[10] = read-out: pLC50 (the source's name) (converted)

`O=C(/C=C1\SC(=O)N(CC(=O)Nc2ccccc2C(F)(F)F)C1=O)Nc1ccc(Cl)cc1` was tested, and the growth at 100 µM [1] was 87%, the growth at 100 µM [2] was 61% and the growth at 100 µM [3] was 86%.

Work on `O=C(CN1C(=O)N/C(=C\c2ccc(Cl)cc2)C1=O)Nc1ccccc1C(F)(F)F` yielded a GI50 [4] of 1200 nM, an LC50 [4] of over 100 µM and a TGI ([4]; read-out: pTGI (converted)) of over 100 µM. For the same compound, the GI50 [5] was 4.57 µM, the CC50 [5, 10] was 81.3 µM and the TGI ([5]; read-out: pTGI (converted)) was 24 µM. The GI50 [6] was 18.2 µM, the LC50 [6] was over 100 µM and the TGI ([6]; read-out: pTGI (converted)) was 97.7 µM. For the same compound, the GI50 [7] was 295 nM, the CC50 [7, 10] was over 100 µM and the TGI ([7]; read-out: pTGI (converted)) was 2000 nM. The GI50 [8] was 5.37 µM, the CC50 [8, 10] was over 100 µM and the TGI ([8]; read-out: pTGI) was over 100 µM. The GI50 [9] was 309 nM, the LC50 [9] was 52.5 µM and the TGI ([9]; read-out: pTGI (converted)) was 12.6 µM.

`O=C(/C=C1\SC(=O)N(CC(=O)Nc2ccccc2C(F)(F)F)C1=O)Nc1ccc(F)cc1` was tested, and the growth at 100 µM [1] was 77%, the growth at 100 µM [2] was 74% and the growth at 100 µM [3] was 75%.

For `O=C(/C=C1\SC(=O)N(CC(=O)Nc2ccc(Cl)cc2)C1=O)Nc1ccc(Cl)cc1`, the growth at 100 µM [1] was 107%, the growth at 100 µM [2] was 111% and the growth at 100 µM [3] was 116%.
